Columns and labels:
[1] = target: T1, Glutamate receptor ionotropic, kainate 1 (Homo sapiens, UniProt P39086); assay: In vitro inhibitory activity against human ionotropic glutamate receptor ionotropic kainate 1 (GluR-5) expressed in HEK293 cells.; type: cell-based
[2] = target: Glutamate receptor 1 (Rattus norvegicus) (UniProt P19490); assay: In vitro inhibitory activity against Ionotropic glutamate receptor AMPA 1 of HEK293 cells in FLIPR assay
[3] = target: T1, Glutamate receptor ionotropic, kainate 1; assay: Binding inhibition of compound against Ionotropic glutamate receptor ionotropic kainate 1 (GluR5) using [3H]ATPA as radioligand
In short: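 GluR5-expressing HEK293 cell membranes (washed in 50 mM Tris-HCl pH 7.1, prepared at 0-4 °C) incubated with 3 nM [3H]ATPA, 46-84 µg protein/assay, 60 min at 2 °C; test compounds at 3-30 µM. Nonspecific binding defined with 0.6 mM Glu; rapid filtration, liquid scintillation counting. At least three separate experiments.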

[4] = tested on: Mus musculus; assay: ATPA induced rigidity in mice was determined after 5 minutes of administration; type: functional
In short: (§1)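 Female NMRI mice, 20-25 g. Test substance given intravenously, n = 8 per dose, 5 or 30 min before ATPA (30 mg/kg i.v.; 3 mg/mL in saline, pH 7). Rigidity scored every 5 min over 30 min after ATPA, as percent of rigid mice over time.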

[5] = target: Glutamate receptor 4 (Rattus norvegicus) (UniProt P19493); assay: In vitro inhibitory activity against Ionotropic glutamate receptor AMPA 4 of HEK293 cells in FLIPR assay
[6] = target: Glutamate receptor 2 (Rattus norvegicus) (UniProt P19491); assay: In vitro inhibitory activity against Ionotropic glutamate receptor AMPA 2 of HEK293 cells in FLIPR assay
[7] = target: Glutamate receptor ionotropic, kainate 2 (Homo sapiens, UniProt Q13002); assay: In vitro inhibitory activity against Ionotropic glutamate receptor ionotropic kainate 2 (GluR-6) of HEK293 cells in FLIPR assay; type: cell-based
In short: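 Human GluR6 stably expressed in HEK293, plated 24 h before assay. Cells loaded with 2 µM Fluo-4-AM for 60 min at room temperature, washed into Na+-free Ringer, pH 7.4. Compound preincubated 1.5 min, then 0.2 µM domoate added (final). Inhibition of the FLIPR Ca2+ fluorescence rise (ex 488, em 510-570 nm) was measured; IC50 from ≥3 experiments.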

[8] = tested on: Mus musculus; assay: ATPA induced rigidity in mice was determined after 30 minutes of administration; type: functional; in short: as §1
[9] = target: Glutamate receptor 3 (Rattus norvegicus) (UniProt P19492); assay: In vitro inhibitory activity against Ionotropic glutamate receptor AMPA 3 of HEK293 cells in FLIPR assay
Sequence of Glutamate receptor 3 (Rattus norvegicus) (P19492 whole entry, looked up): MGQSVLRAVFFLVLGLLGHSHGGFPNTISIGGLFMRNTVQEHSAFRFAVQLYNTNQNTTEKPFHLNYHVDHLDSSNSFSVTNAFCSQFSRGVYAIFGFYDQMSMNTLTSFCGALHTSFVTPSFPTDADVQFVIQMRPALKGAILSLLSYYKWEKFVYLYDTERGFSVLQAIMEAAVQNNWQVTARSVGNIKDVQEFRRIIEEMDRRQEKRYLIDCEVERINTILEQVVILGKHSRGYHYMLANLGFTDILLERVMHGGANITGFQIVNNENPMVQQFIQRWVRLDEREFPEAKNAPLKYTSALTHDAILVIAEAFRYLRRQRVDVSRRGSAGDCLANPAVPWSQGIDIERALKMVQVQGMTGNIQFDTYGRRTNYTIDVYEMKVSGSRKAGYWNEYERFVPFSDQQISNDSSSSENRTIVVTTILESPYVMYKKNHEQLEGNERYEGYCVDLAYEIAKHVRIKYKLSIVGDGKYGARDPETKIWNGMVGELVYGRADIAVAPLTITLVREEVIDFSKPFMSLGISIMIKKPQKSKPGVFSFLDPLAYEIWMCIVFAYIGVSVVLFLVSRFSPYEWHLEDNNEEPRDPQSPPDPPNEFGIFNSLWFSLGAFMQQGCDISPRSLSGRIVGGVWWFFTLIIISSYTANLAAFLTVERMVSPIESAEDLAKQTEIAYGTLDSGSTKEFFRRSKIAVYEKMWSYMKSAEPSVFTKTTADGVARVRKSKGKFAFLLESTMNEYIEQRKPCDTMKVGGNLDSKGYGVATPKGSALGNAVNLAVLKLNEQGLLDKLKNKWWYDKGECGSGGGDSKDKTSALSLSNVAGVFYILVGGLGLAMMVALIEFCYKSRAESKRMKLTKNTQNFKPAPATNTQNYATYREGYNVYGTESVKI

T1 sequence (P39086 whole entry): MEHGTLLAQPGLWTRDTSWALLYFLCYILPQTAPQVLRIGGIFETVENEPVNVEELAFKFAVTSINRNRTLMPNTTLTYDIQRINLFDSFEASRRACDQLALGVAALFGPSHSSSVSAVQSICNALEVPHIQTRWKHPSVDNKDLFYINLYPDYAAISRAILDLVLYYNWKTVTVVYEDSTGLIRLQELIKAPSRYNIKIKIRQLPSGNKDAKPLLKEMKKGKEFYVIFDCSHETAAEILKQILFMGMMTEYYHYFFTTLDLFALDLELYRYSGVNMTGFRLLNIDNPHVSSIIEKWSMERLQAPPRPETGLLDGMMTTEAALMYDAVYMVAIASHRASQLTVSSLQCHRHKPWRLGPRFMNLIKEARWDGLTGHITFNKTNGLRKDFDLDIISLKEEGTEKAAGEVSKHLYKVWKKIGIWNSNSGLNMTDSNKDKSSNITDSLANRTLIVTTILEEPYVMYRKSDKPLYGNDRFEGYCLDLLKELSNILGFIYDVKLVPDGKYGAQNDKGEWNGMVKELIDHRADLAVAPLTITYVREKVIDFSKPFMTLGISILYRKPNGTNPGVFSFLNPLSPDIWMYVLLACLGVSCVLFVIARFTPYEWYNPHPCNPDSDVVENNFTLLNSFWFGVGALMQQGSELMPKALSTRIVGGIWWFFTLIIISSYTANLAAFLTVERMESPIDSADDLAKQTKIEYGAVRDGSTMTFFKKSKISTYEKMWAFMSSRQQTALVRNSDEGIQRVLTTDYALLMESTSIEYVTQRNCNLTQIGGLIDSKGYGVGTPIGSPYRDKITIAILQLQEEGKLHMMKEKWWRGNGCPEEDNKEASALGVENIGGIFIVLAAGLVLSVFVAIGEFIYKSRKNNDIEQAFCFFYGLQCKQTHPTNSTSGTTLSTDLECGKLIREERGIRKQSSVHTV
Sequence of Glutamate receptor ionotropic, kainate 2 (Q13002 whole entry): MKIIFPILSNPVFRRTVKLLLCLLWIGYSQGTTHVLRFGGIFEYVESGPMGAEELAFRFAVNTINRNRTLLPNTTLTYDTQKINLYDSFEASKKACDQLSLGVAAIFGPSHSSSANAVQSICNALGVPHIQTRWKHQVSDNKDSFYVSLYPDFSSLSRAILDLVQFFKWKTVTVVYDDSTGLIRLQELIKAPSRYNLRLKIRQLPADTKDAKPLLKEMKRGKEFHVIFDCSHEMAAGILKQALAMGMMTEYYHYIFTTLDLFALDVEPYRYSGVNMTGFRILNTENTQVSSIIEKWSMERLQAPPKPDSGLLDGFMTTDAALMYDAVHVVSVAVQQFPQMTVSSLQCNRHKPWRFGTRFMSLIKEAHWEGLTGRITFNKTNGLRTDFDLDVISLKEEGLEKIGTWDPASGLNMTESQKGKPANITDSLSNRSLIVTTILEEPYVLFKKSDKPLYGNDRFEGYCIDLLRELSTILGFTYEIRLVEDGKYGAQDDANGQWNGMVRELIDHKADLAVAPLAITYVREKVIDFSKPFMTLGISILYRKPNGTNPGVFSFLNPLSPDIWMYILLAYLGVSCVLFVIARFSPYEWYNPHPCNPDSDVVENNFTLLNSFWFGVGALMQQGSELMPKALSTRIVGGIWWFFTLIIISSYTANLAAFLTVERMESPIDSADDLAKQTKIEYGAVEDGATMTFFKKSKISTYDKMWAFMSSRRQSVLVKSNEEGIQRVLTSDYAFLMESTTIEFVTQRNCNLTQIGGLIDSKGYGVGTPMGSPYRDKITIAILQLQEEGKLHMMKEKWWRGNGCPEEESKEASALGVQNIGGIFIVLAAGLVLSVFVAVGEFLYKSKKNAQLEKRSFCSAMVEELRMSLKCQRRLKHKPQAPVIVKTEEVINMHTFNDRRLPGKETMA
Sequence of Glutamate receptor 4 (Rattus norvegicus) (P19493 whole entry, looked up): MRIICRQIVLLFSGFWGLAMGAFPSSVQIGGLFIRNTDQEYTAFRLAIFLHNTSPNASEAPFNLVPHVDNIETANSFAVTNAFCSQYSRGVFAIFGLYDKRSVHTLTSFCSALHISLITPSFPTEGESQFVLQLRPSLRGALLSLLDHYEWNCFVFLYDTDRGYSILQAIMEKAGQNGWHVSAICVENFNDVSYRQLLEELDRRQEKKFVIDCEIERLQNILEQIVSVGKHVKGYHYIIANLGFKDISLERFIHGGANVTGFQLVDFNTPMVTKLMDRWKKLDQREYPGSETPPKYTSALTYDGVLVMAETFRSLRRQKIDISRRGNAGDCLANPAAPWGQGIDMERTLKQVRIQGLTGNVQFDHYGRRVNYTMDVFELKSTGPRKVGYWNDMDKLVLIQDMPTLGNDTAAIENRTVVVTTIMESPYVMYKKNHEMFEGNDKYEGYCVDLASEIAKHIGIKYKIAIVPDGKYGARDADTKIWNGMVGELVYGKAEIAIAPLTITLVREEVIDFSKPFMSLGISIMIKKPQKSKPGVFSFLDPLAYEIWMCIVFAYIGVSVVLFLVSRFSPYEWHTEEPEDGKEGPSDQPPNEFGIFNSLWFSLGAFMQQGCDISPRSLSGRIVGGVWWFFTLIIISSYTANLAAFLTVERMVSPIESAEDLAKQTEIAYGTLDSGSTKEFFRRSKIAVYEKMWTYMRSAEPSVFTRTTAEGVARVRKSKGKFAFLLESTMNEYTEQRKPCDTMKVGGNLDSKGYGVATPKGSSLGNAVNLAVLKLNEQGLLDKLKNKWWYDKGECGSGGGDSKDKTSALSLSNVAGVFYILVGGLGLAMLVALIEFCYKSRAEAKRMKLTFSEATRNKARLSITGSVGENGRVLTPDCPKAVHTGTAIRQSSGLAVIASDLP
Sequence of Glutamate receptor 1 (Rattus norvegicus) (P19490 whole entry, looked up): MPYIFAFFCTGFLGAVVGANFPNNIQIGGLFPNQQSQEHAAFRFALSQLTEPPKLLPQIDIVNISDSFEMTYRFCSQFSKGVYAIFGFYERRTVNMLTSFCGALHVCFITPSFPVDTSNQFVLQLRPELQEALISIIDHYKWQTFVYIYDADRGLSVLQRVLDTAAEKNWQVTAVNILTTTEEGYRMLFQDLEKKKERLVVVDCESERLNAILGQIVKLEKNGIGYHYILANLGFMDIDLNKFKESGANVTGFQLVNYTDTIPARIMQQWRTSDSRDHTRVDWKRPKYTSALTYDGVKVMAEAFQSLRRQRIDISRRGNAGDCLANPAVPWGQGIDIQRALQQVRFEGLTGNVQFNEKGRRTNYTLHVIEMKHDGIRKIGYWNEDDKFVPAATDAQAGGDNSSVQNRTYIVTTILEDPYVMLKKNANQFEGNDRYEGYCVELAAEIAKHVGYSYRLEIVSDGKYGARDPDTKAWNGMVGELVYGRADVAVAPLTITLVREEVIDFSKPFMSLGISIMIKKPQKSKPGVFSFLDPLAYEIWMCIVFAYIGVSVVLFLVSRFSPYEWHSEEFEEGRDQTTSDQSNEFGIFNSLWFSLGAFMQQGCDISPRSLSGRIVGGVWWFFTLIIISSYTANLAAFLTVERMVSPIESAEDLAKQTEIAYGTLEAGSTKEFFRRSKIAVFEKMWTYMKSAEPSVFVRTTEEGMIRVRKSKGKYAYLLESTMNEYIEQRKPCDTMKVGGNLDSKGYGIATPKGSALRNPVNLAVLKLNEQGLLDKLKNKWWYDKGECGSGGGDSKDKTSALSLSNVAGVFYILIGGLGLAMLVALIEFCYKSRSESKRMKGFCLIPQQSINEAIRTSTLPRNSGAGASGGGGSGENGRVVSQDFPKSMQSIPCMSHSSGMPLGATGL

SMILES | IC50 [1] [µM] | other results
COc1ccc(NC(=O)Nc2cc(Cl)ccc2C(=O)O)cc1 | 10 | 
O=C(Nc1cc(Cl)ccc1C(=O)O)NC1CCCCC1 | > 100 | 
Cc1cccc(NC(=O)Nc2cccc(C(F)(F)F)c2)c1C(=O)O | > 100 | 
O=C(Nc1cccc(C(F)(F)F)c1)Nc1cc(Cl)ccc1C(=O)O | 5 | 
Cc1ccc(NC(=O)Nc2cccc(C(F)(F)F)c2)c(C(=O)O)c1 | > 100 | 
O=C(Nc1ccc2cc3ccccc3cc2c1)Nc1cc(Cl)ccc1C(=O)O | > 30 | 
O=C(Nc1cc(Cl)ccc1C(=O)O)Nc1ccccc1C(F)(F)F | 4.5 | 
Cc1cccc(C(=O)O)c1NC(=O)Nc1cccc(C(F)(F)F)c1 | > 100 | 
O=C(Nc1cc(NC(=O)c2ccccc2)c(C(=O)O)cc1C(=O)O)c1ccccc1 | 1.6 | 
O=C(Nc1cccc(C(F)(F)F)c1)Nc1cc(F)ccc1C(=O)O | 10 | 
O=C(Nc1ccc2ccccc2c1)Nc1cc(Cl)ccc1C(=O)O | 1.2 | IC50 [2]: > 100 µM; IC50 [3]: > 30 µM; ED50 [4]: > 30 mg/kg; IC50 [5]: > 100 µM; IC50 [7]: 62 µM; ED50 [8]: > 30 mg/kg; IC50 [9]: > 100 µM
O=C(Nc1cccc(C(F)(F)F)c1)Nc1cc(Br)ccc1C(=O)O | 6.1 | 
O=C(Nc1cc2ccccc2[nH]1)Nc1cc(Cl)ccc1C(=O)O | 1.2 | 
O=C(Nc1ccc2c(c1)OCO2)Nc1cc(Cl)ccc1C(=O)O | 3.6 | 
O=C(Nc1ccc(C(F)(F)F)cc1)Nc1cc(Cl)ccc1C(=O)O | 4.8 | 

More lines, main results first:

IC50 [1] [µM] | SMILES | other results
3.7 | COc1cccc(NC(=O)Nc2cc(Cl)ccc2C(=O)O)c1 | 
3.1 | O=C(Nc1ccc(Cl)cc1)Nc1cc(Cl)ccc1C(=O)O | 
4.7 | O=C(Nc1ccccc1Cl)Nc1cc(Cl)ccc1C(=O)O | 
88 | O=C(Nc1ccncc1)Nc1cc(Cl)ccc1C(=O)O | 
2.2 | O=C(Nc1cccc(I)c1)Nc1cc(Cl)ccc1C(=O)O | 
4.8 | O=C(Nc1cccc(Br)c1)Nc1cc(Cl)ccc1C(=O)O | IC50 [2]: > 100 µM; IC50 [3]: > 30 µM; ED50 ([4]; Mus musculus, 5 min): 4 mg/kg; IC50 [5]: > 100 µM; IC50 [6]: > 100 µM; IC50 [7]: 28 µM; ED50 ([8]; Mus musculus, 0.5 h): 24 mg/kg; IC50 [9]: > 100 µM
> 10 | O=C(Nc1cc(Cl)ccc1C(=O)O)Nc1ccccc1-c1ccccc1 | 
2.2 | O=C(Nc1ccc(Br)cc1)Nc1cc(Cl)ccc1C(=O)O | 
5 | O=C(Nc1ccccc1I)Nc1cc(Cl)ccc1C(=O)O | 
4.7 | O=C(Nc1ccc(I)cc1)Nc1cc(Cl)ccc1C(=O)O | 
4.5 | O=C(Nc1ccccc1Br)Nc1cc(Cl)ccc1C(=O)O | 
10 | O=C(Nc1ccccc1)Nc1cc(Cl)ccc1C(=O)O | 
9.4 | O=C(Nc1cc(Cl)ccc1C(=O)O)Nc1cccc2ccccc12 | 
7.6 | O=C(Nc1cccc(F)c1)Nc1cc(Cl)ccc1C(=O)O | 
> 100 | O=C(Nc1ccccc1)Nc1ccccc1C(=O)O | 
